The Inhibition is the share of the control response that was lost under treatment. High values mean a response far below the control, low ones a response near the control. What is called IC50 is the midpoint of a concentration-inhibition curve. High values mean lower potency, low ones higher potency.

One compound from ChEMBL document CHEMBL1127556, “Synthesis and topical antiinflammatory and antiallergic activities of antioxidant o-aminophenol derivatives” (J Med Chem, 1994) can be followed below.

Converted amounts (≈) assume the structure as drawn.

The test system of data set [1] is Mus musculus. Kind of data set: Evaluated for its inhibitory effects on 12-O-tetradecanoylphorbol-13-acetate (TPA) -induced edema in mouse ear at a dose of 100 ug/site. The class given is functional. In outline:
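Male ICR mice, 30–40 g, 10–15 per group. Test compound applied in 25 μL acetone/pyridine/water 97:2:1 containing TPA (200 μg/mL) to the inner surface of one ear. Killed with CO2 5 h later; 6-mm ear punch weighed wet for edema. ED50 taken from three-point dose titration curves.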

The species entered for data set [2] is Oryctolagus cuniculus. The data set is described as follows: Compound was evaluated for primary irritation test by applying at the abraded site and the average score was reported. Number of animals tested =6. The data set is classed as toxicity, organism-based. Particulars: rabbit, in vivo, topical_or_ocular. In outline:
(§1)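 Rabbit backs shaved and depilated; 0.5 g compound applied to four sites (two intact, two abraded) under gauze for 24 h. Sites examined grossly 24 and 72 h after removing covering; scored by Draize method.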

The species named for data set [3] is Oryctolagus cuniculus. Kind of data set: Compound was evaluated for primary irritation test by applying at the intact site and the average score was reported. Number of animals tested =6. The data set is classed as toxicity, organism-based. Particulars: rabbit, in vivo, topical_or_ocular. In outline:
as §1

Data set [4] deals with Mus musculus. Kind of data set: Inhibitory effects on arachidonic acid (AA) induced mouse ear edema at a dose of 100 ug/ear. The data set is classed as functional. The gist of the method:
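Male ICR mice (30–40 g, 10–15 per group). Compound in 25 μL acetone/pyridine/water 97:2:1 with arachidonic acid (50 mg/mL) applied to inner surface of one ear. After 1 h, CO2 sacrifice, 6-mm disk punched, edema measured as change in wet weight versus controls.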

For data set [5], the species on record is Mus musculus. Kind of data set: Inhibitory effects on delayed type hypersensitive reaction in mouse ears at a dose of 300 ug/site. The data set is classed as functional. In outline: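 ICR mice, 10 or 12 per group, sensitized by abdominal swabbing with 0.1 mL antigen in acetone (7% picryl chloride or 1% OXA). DTH response assessed in mouse ears.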
The species entered for data set [6] is Rattus norvegicus. The data set is described as follows: Evaluated for its antioxidative effect using the thiobarbituric acid (TBA) method in rat. The class given is functional. The gist of the method:
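Test sample in 67 mM phosphate buffer pH 7.4 mixed with 10% male Wistar rat (300–400 g) forebrain homogenate. Shaken 1 h at 37 °C, deproteinated with 20% TCA. Supernatant heated 10 min at 100 °C with 1.2% thiobarbiturate; absorbance read at 532 nm.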

The species entered for data set [7] is Rattus norvegicus. Kind of data set: Inhibitory effects on passive cutaneous anaphylaxis in rats at a dose of 1 mg/site. The data set is classed as functional. The gist of the method: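 Male SD rats, eight per group, sensitized intradermally at two dorsal sites with 0.05 mL anti-ovalbumin rat IgE serum diluted 1:8 in 0.9% saline. Compound applied topically to those sites 5 h before iv challenge 48 h later with 2 mg ovalbumin plus 5 mg Evans blue in 1 mL. Extravasated dye measured 30 min later; percent inhibition versus control group.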

`Cc1ccc(O)c(NCCCN2CCC(C(O)(c3ccccc3)c3ccccc3)CC2)c1`: the Inhibition amounted to 89% with Mus musculus [1], 61.5% in the data set with Mus musculus [4], 77% in the data set filed under Mus musculus [5] and 36.8% in the data set listed under Rattus norvegicus [7]. Further, the Average score in the data set listed under Oryctolagus cuniculus [2] and in the data set listed under Oryctolagus cuniculus [3] was 0 in each case. The same compound came in with an IC50 in the data set filed under Rattus norvegicus [6] of 0.029 µg/mL (≈ 0.0673 µM).
